Reference: ChEMBL document CHEMBL5653631, “A Potent and Selective ULK1 Inhibitor Suppresses Autophagy and Sensitizes Cancer Cells to Nutrient Stress” (iScience, 2018)

Experiments:
[1] = biological target: T1, Bone morphogenetic protein receptor type-2 (Homo sapiens) (UniProt Q13873); assay: Inhibition of human recombinant BMPR2 at 500 nM related to control ULK1
T1 sequence (whole entry): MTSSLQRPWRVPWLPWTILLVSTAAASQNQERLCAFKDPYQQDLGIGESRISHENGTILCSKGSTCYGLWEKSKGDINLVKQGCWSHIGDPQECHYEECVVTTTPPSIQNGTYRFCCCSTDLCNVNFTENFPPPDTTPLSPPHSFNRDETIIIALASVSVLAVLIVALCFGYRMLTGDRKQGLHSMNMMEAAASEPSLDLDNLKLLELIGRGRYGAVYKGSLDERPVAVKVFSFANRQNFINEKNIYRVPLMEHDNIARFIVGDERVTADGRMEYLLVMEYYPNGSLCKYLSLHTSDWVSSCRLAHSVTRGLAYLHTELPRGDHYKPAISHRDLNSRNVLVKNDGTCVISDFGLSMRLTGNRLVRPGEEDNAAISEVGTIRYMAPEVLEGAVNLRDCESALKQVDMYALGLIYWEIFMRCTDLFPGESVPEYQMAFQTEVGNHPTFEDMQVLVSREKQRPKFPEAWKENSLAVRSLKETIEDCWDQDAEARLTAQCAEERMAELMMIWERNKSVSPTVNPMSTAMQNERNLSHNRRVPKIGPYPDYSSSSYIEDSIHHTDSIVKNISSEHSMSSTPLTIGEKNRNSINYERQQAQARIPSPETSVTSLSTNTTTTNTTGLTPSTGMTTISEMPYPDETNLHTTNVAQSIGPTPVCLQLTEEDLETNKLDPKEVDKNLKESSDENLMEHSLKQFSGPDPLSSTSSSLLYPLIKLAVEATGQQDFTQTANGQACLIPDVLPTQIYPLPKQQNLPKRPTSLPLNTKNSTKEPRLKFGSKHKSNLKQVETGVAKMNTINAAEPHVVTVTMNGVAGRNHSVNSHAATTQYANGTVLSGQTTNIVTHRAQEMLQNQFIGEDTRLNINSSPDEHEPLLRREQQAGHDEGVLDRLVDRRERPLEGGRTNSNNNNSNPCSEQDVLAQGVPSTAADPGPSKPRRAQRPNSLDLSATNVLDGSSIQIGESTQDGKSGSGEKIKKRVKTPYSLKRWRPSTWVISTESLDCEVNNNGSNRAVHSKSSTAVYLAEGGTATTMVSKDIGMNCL

[2] = biological target: Cyclin-dependent kinase-like 1 (Homo sapiens) (UniProt Q00532); assay: Inhibition of human recombinant CDKL1 at 500 nM related to control ULK1
[3] = biological target: BDNF/NT-3 growth factors receptor (Homo sapiens) (UniProt Q16620); assay: Inhibition of human recombinant TRKB at 15 nM in presence of ATP by radiometric assay relative to control
[4] = biological target: Tyrosine-protein kinase HCK (Homo sapiens) (UniProt P08631); assay: Inhibition of human recombinant HCK at 15 nM related to control ULK1
[5] = biological target: T2, Serine/threonine-protein kinase A-Raf (Homo sapiens) (UniProt P10398); assay: Inhibition of human recombinant ARAF at 15 nM in presence of ATP by radiometric assay relative to control
T2 sequence (whole entry): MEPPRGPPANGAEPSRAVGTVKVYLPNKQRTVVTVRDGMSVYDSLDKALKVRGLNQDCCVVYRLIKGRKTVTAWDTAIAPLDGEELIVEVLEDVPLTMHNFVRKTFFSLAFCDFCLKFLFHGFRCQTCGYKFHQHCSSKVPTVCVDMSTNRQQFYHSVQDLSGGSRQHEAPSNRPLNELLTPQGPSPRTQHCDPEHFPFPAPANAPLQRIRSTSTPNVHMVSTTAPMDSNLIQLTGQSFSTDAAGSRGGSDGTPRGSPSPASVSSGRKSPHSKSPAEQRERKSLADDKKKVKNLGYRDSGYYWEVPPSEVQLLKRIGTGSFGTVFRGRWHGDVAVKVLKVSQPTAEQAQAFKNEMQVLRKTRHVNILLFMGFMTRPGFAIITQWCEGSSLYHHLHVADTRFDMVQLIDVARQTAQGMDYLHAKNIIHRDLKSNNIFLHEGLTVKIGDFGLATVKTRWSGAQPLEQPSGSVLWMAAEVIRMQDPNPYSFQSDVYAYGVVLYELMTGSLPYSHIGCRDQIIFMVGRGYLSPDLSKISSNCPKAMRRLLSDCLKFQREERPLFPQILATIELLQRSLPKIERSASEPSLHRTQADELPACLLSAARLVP
Procedure, shortened: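 Panel of 327 recombinant human kinases, each assayed in vitro by radiometric activity assay in duplicate at a single inhibitor concentration per compound, chosen with reference to its ULK1 inhibition. Activity remaining was expressed as percent of vehicle control, and percent inhibition was calculated as 100 minus percent activity remaining.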

[6] = biological target: Platelet-derived growth factor receptor beta (Homo sapiens) (UniProt P09619); assay: Inhibition of human recombinant PDGFRb at 15 nM in presence of ATP by radiometric assay relative to control
[7] = biological target: Serine/threonine-protein kinase PAK 1 (Homo sapiens) (UniProt Q13153); assay: Inhibition of human recombinant PAK1 at 15 nM in presence of ATP by radiometric assay relative to control
Sequence of Serine/threonine-protein kinase PAK 1 (Homo sapiens) (Q13153 whole entry, looked up): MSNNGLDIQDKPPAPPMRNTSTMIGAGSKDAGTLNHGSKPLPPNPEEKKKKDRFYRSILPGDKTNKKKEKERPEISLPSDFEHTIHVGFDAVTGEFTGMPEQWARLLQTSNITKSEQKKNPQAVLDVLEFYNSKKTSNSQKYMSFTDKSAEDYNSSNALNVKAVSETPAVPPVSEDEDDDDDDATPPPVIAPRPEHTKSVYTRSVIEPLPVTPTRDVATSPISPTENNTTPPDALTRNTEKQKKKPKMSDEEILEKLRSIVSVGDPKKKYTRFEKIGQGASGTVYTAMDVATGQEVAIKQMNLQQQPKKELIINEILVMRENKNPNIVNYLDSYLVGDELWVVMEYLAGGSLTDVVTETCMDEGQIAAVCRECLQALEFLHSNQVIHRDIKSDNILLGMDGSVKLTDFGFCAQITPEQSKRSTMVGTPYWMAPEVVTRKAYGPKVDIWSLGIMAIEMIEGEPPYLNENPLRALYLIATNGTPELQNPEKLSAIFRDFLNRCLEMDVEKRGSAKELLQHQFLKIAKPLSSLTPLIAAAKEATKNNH

Sequence of BDNF/NT-3 growth factors receptor (Homo sapiens) (Q16620 32-822 limits assumed): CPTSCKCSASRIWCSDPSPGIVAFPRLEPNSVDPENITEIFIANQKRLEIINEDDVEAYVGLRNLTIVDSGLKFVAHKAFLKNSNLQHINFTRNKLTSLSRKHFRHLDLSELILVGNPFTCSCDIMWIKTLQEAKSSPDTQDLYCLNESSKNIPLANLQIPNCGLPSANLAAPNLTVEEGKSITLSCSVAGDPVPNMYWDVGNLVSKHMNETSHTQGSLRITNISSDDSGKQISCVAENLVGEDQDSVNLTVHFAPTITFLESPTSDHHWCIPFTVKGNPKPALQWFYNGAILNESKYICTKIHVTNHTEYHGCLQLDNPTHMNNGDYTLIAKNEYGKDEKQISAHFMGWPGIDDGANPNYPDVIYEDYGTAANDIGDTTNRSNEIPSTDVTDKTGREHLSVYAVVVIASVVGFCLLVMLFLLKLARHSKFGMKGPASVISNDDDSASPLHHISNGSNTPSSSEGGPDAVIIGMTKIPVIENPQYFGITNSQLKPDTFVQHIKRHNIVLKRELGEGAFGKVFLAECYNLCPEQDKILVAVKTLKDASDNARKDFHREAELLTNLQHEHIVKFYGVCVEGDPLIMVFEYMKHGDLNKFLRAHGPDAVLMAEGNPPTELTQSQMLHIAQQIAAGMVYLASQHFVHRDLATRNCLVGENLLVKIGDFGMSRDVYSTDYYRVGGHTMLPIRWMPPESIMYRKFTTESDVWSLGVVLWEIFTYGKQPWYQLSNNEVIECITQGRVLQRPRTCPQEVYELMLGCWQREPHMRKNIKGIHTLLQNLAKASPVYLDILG
Sequence of Platelet-derived growth factor receptor beta (Homo sapiens) (P09619 whole entry): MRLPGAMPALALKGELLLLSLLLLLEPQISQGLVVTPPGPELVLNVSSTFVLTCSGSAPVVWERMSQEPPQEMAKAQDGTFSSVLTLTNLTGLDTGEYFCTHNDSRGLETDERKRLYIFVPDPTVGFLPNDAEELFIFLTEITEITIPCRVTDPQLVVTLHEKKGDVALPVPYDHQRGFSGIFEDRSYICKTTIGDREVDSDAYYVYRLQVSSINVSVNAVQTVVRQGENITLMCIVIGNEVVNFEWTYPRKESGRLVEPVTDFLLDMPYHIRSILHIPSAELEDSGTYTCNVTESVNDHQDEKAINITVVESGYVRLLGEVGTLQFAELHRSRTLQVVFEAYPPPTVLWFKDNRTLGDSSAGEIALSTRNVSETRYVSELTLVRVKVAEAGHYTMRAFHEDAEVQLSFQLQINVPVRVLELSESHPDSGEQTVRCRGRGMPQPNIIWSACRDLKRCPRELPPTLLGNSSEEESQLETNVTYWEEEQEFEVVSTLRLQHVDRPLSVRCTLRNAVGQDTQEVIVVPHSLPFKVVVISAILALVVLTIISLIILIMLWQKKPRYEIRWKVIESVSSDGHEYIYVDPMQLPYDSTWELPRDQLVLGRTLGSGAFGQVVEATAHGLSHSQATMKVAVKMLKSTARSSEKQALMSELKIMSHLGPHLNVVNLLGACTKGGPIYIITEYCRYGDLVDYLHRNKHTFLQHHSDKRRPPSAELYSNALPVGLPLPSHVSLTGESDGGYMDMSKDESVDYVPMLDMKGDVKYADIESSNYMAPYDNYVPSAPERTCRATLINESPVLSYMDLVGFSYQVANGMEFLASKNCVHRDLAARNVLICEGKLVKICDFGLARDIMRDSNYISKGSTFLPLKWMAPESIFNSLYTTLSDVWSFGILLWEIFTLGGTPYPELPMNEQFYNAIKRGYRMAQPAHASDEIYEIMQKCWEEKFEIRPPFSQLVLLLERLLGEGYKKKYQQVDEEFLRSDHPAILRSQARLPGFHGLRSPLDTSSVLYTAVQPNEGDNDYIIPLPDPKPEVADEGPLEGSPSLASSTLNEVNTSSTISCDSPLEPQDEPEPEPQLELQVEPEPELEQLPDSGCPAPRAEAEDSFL
Sequence of Tyrosine-protein kinase HCK (Homo sapiens) (P08631 2-526 limits assumed): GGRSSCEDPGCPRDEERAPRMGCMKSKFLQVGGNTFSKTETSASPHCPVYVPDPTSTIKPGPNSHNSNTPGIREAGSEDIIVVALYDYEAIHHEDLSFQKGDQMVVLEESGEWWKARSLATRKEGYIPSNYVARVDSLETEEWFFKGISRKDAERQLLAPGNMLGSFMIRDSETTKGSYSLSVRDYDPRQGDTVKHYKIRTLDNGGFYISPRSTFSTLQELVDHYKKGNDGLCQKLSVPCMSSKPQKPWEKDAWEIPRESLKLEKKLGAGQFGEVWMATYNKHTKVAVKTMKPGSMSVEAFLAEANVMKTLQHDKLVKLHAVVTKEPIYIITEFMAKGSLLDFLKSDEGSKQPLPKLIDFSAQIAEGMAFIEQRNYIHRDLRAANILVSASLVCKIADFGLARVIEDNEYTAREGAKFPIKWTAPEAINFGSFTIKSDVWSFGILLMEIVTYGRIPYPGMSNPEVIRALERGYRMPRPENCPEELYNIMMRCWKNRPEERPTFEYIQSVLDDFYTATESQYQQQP
Sequence of Cyclin-dependent kinase-like 1 (Homo sapiens) (Q00532 whole entry): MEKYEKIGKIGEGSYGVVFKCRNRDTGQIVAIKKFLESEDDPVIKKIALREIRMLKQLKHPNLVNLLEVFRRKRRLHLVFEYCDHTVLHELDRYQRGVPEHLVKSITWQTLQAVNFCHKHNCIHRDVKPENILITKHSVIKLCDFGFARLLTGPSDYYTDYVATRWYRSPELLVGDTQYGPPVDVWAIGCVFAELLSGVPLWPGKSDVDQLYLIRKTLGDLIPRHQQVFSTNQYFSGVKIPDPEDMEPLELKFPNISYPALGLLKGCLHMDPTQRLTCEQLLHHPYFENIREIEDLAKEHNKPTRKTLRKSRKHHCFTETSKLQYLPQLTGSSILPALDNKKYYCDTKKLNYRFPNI

For `CNC(=O)c1ccccc1Oc1nc(Nc2cc(OC)c(OC)c(OC)c2)ncc1Br`, the fold change (FC) [1] was 0 and the fold change (FC) [2] was 0.

`CC(C)[C@H](NC(=O)c1cc(-c2cnn3cc(-c4ccc(OCCN5CCCCC5)cc4)cnc23)cs1)C(F)(F)F` showed an inhibition [3] of 0%, a fold change (FC) [4] of 0.3 and an inhibition [5] of 6%. The inhibition [6] was 0% and the inhibition [7] was 0%.
